From ChEMBL document CHEMBL1135638, “Synthesis, molecular modeling studies, and pharmacological activity of selective A(1) receptor antagonists” (J Med Chem, 2002) come the findings set out here.

Test [1] concerns the target T1, Adenosine receptor A1 (Bos taurus) (UniProt P28190).
T1 sequence (whole entry): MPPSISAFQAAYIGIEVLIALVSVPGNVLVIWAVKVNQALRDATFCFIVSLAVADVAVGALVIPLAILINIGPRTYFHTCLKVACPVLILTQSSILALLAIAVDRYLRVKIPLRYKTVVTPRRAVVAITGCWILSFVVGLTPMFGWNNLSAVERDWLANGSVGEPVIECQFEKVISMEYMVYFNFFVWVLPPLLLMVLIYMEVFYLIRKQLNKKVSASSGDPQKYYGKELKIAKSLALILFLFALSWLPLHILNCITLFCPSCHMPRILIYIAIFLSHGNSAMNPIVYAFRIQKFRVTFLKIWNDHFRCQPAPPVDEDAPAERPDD
Kind of test: Percent inhibition of specific [3H]CHA binding on Adenosine A1 receptor in bovine cortical membranes at 10 uM concentration. The class given is cell membranes.

For test [2], the system named is Adenosine receptor A2a (Bos taurus). Kind of test: Percent inhibition of specific [3H]-CGS-21,680 binding to adenosine A2A receptors in bovine striatal membranes at 10 uM concentration.
Test [3] deals with T2, Adenosine receptor A1 (Bos taurus, UniProt P28190).
T2 sequence (P28190 whole entry): T1 sequence (whole entry)
The test is described as follows: Binding affinity at bovine Adenosine A1 receptor.

Test [4] concerns the target T2, Adenosine receptor A1. The test is described as follows: Binding affinity to Adenosine A1 receptor in bovine cortical membranes by [3H]N6-cyclohexyl adenosine displacement. The class given is cell membranes.
The target in test [5] is T3, Adenosine receptor A1 (Rattus norvegicus, UniProt P25099).
T3 sequence (P25099 whole entry): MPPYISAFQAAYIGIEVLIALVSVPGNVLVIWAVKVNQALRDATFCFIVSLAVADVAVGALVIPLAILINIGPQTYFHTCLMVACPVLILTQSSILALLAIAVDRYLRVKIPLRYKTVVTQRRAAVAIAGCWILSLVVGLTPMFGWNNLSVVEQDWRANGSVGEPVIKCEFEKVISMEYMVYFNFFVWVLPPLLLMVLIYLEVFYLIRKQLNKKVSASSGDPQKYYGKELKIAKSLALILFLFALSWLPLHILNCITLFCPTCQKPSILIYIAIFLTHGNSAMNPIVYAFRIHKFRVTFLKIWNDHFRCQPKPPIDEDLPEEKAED
The test is described as follows: Binding affinity against rat Adenosine A1 receptor.

In test [6] the target is T2, Adenosine receptor A1. The test is described as follows: Displacement of [3H]DPCPX from Adenosine A1 receptor of bovine cortical membranes without GTP. Put shortly: (§1)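 [3H]DPCPX displacement from bovine cortical membranes, method of Pirovano et al., run with and without 1 mM GTP. Values from three separate experiments, mean ± SEM.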
On the technique in general: In a radioligand displacement assay an active substance lowers the binding of a labelled ligand.

In test [7] the target is T2, Adenosine receptor A1. The test is described as follows: Displacement of [3H]DPCPX from Adenosine A1 receptor of bovine cortical membranes with 1 mM GTP. Put shortly: as §1
Test [8] in a line: Compound was evaluated for the inhibition of Adenylate cyclase activity. The class given is functional.

As a reminder, the inhibition is the percentage by which the read-out fell short of the control. High values mean a strong effect, low ones a weak effect. Take `CCOCCNc1c(C(=O)OCC)cnc2c1cnn2/C=C/c1ccccc1`: the inhibition in test [1] was 51%; in test [2] it was 0%.

One may read the Ki as a dissociation constant, usually derived from enzyme kinetics or from competition with a known ligand. A high value points to lower affinity. For the molecule `c1ccc(-c2nc3c(NC4CCCC4)[nH]c4ccccc4c-3n2)cc1`, in test [3], the affinity corresponds to a Ki of 10 nM.

For `CCOC(=O)c1cnc2c(cnn2CC(Cl)COc2ccccc2)c1NC1CCCCC1` (stereo not given), the Ki in test [4] came out at 3710 nM. The same molecule yielded an inhibition in test [2] of 1%. In turn, `CN1C=NC2C(NC3CCCC3)=NC=NC21` (stereo not given) gave a Ki in test [3] of 540 nM. This lies in the sub-micromolar range.

For the molecule `CCCSc1nc(SC(CC)C(N)=O)nc2c1ncn2-c1ccccc1` (stereo not given), in test [3], affinity was put at a Ki of 29.5 nM. Consider `CCCNc1c(C(=O)OCC)cnc2c1cnn2/C=C/c1ccccc1`, for which the inhibition in test [1] came to 40%; in test [2], 0%. For `CCOC(=O)c1cnc2c(cnn2CC(Cl)COc2ccccc2)c1N1CCOCC1` (stereo not given), the inhibition in test [1] is 40%; in test [2], 0%.

In test [3], `Cc1nn(C)c2c(=O)[nH]c(-c3ccc(Cl)cc3N)nc12` displayed a Ki of 176 nM. As for `CCCCNc1c(C(=O)OCC)cnc2c1cnn2CC(Cl)COc1ccccc1` (stereo not given), the Ki in test [4] was 1220 nM. In test [2], this molecule had an inhibition of 23%. Regarding `COc1ccc(-c2nc(N)c3c(C)c(C)n(C(C)c4ccccc4)c3n2)cc1` (stereo not given), the affinity in test [3], expressed as Ki, was 101 nM.

Take `Nc1nc2ccc(Cl)cc2n2nc(-c3ccccc3F)nc12`: the Ki in test [3] came to 13 nM. In the case of `CCOC(=O)c1cnc2c(cnn2/C=C/c2ccccc2)c1N1CCCC1`, the inhibition was 39% in test [1] and 0% in test [2]. Take `Nc1nc(-c2ccncc2)nc2c1c1c(n2-c2ccccc2)CCCC1`: the inhibition constant Ki in test [3] is 600 nM. For `CCOC(=O)c1cnc2c(cnn2/C=C/c2ccccc2)c1N1CCOCC1`, the inhibition is 40% in test [1] and 0% in test [2]. `CCOC(=O)c1cnc2c(cnn2CC(Cl)c2ccccc2)c1NC1CCCCC1` (stereo not given) showed a Ki in test [4] of 1490 nM. Moreover, the inhibition in test [2] turned out to be 0%.

In test [2], `CCOC(=O)c1cnc2c(cnn2CC(Cl)c2ccccc2)c1N1CCOCC1` (stereo not given) gave an inhibition of 0%. In test [3], `FC(F)(F)c1nnc2c(NC3CCCC3)nc3ccccc3n12` came in with a Ki of 7.3 nM.

For the molecule `CCOC(=O)c1cnc2c(cnn2/C=C/c2ccccc2)c1NCc1ccccc1`, the figures for the inhibition in test [1] and in test [2] were 39% and 2%, respectively.

`O=C(O)CCCn1nc(-c2c(-c3ccccc3)nn3ccccc23)ccc1=O` displayed an inhibition constant Ki in test [3] of 6.6 nM. On the same count and under the same terms, the value for `CCCn1c(=O)c2[nH]c(C3CCC(=O)C3)nc2n(CCC)c1=O` (stereo not given) was 15 nM. As to `CCOC(=O)c1cnc2c(cnn2/C=C/c2ccccc2)c1NC1CC1`, the inhibition in test [1] was determined as 67%; in test [2], 0%.

For the molecule `CCOC(=O)c1cnc2c(cnn2CC(Cl)COc2ccccc2)c1NCCc1ccccc1` (stereo not given), the Ki in test [4] came out at 456 nM. In test [2], this molecule showed an inhibition of 5%. `CCOC(=O)c1cnc2c(cnn2CC(Cl)COc2ccccc2)c1N1CCCC1` (stereo not given): the inhibition in test [1] worked out at 33%; in test [2], 15%. The like results for `CCOC(=O)c1cnc2c(cnn2/C=C/c2ccccc2)c1NCCc1ccccc1` were, in that order, 58% and 2%. Regarding `CCOC(=O)c1cnc2c(cnn2CC(Cl)COc2ccccc2)c1NCc1ccccc1` (stereo not given), the inhibition is 36% in test [1] and 12% in test [2]. For `CCCCNc1c(C(=O)OCC)cnc2c1cnn2/C=C/c1ccccc1`, the inhibition is 60% in test [1] and 0% in test [2]. With `CCOC(=O)c1cnc2c(cnn2/C=C/c2ccccc2)c1NC1CCCCC1`, the inhibition was 21% in test [1] and 0% in test [2].

Molecule `CCOC(=O)c1cnc2c(cnn2CC(Cl)COc2ccccc2)c1NC1CC1` (stereo not given) showed a Ki in test [4] of 1050 nM. Also, the inhibition in test [2] came to 34%. Regarding `CCOC(=O)c1cnc2c(cnn2CC(Cl)c2ccccc2)c1N1CCCCC1` (stereo not given), the inhibition in test [1] came out at 41%; in test [2] it was 23%. For the molecule `O=C(/C=C/C1=CC=CN2N=C(c3ccccc3)CC12)N1CCCC[C@H]1CCO` (stereo not given in full), the Ki in test [3] came to 0.49 nM. This lies in the sub-nanomolar range. On to `Cc1cnc2c(NC3CCCC3)nc3ccccc3n12`, for which the affinity in test [3], expressed as Ki, was 7.9 nM. Turning to `C[C@H](c1ccccc1)n1c2ccccc2c2c(N)nc(-c3ccccc3)nc21`, in test [3], the Ki is 2.6 nM. Molecule `CCOC(=O)c1cnc2c(cnn2CC(Cl)c2ccccc2)c1NCc1ccccc1` (stereo not given) yielded an inhibition in test [2] of 0%. By IC50 is commonly meant the point on the concentration scale where inhibition reaches its midpoint. With `CCOC(=O)c1cnc2c(cnn2CC(Cl)c2ccccc2)c1N1CCCC1` (stereo not given), the inhibition constant (Ki) in test [5] was determined as 140 nM; in test [6] it was 103 nM; in test [7], 90 nM. Further, half-maximal inhibition in test [8] (IC50) was put at 154 nM. The like results for `CCOC(=O)c1cnc2c(cnn2CC(Cl)c2ccccc2)c1NCCc1ccccc1` (stereo not given) were, in that order, 73 nM, 69.7 nM, 56 nM and 52.2 nM. `CCOCCNc1c(C(=O)OCC)cnc2c1cnn2CC(Cl)COc1ccccc1` (stereo not given) registered a Ki in test [4] of 2690 nM.
